ChEMBL document CHEMBL3286347, “Evaluation of anti-inflammatory activity of prenylated substances isolated from Morus alba and Morus nigra” (J Nat Prod, 2014)
Active and inactive are the calls of the source. The calls are words filed in the database; no cut-off is given here.

Key:
THP-1 [1] = assay: Cytotoxicity against human THP1 cells after 24 hrs by WST1 assay; type: cell-based; details: THP-1, 24 h
Summary of the method: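 THP-1 monocyte suspension (5 × 10^5 cells/mL) exposed to compounds in DMSO, 30 down to 0.37 μM, DMSO 0.1% final; 24 h at 37 °C, 5% CO2; viability by WST-1 reagent; IC50 calculated from viability curves; triplicate, arithmetic mean ± SE.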

THP-1 [2] = assay: Antiinflammatory activity in human THP1 cells assessed as inhibition of TNFalpha secretion at 1 uM treated 1 hr before LPS challenge measured after 24 hrs by ELISA; type: functional, cell-based
Summary of the method: (§1)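 THP-1 monocytes (RPMI 1640, 10% FBS, 37 °C, 5% CO2) differentiated to macrophages with PMA; pretreated 1 h with test agent at 1 μM in DMSO (0.1% final); LPS (E. coli 0111:B4) 1 μg/mL added, medium collected after 24 h and stored at −80 °C; secreted cytokine quantified by ELISA; vehicle and non-LPS controls; three independent experiments, mean ± SE.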

THP-1 [3] = assay: Antiinflammatory activity in human THP1 cells assessed as inhibition of IL-1beta secretion at 1 uM treated 1 hr before LPS challenge measured after 24 hrs by ELISA; type: functional, cell-based; summary of the method: as §1
THP-1 [4] = assay: Ratio of prednisone to compound for antiinflammatory activity in human THP1 cells assessed as inhibition of TNFalpha secretion at 1 uM treated 1 hr before LPS challenge measured after 24 hrs by ELISA; type: functional
[5] = molecular target: Transcription factor p65 (Homo sapiens) (UniProt Q04206); assay: Inhibition of NFkappaB p65 nuclear translocation in LPS-induced human THP1 cells at 1 uM treated 1 hr before LPS challenge measured after 3 hrs using propidium iodide staining by fluorescence microscopic analysis; type: cell-based; details: THP-1
Sequence of Transcription factor p65 (Homo sapiens) (Q04206 whole entry): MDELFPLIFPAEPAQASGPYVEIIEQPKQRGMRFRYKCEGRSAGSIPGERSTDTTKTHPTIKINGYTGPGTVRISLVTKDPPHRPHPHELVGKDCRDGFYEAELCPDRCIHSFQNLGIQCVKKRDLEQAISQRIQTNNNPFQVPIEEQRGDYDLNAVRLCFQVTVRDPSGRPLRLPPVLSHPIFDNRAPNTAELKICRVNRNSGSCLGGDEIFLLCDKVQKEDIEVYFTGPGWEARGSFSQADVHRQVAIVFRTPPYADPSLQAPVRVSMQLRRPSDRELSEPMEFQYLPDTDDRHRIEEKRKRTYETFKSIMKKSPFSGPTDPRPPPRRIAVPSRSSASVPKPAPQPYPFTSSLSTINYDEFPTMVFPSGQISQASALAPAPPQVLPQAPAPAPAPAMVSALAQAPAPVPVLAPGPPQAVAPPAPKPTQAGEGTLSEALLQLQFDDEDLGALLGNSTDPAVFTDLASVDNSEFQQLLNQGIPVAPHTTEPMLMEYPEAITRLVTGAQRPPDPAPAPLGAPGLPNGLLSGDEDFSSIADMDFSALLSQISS
Summary of the method: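 PMA-differentiated THP-1 macrophages in serum-free RPMI (5 × 10^5 cells/mL) pretreated 1 h at 1 μM, then LPS 1 μg/mL final for 3 h; acetone-fixed, BSA-blocked, rabbit anti-p65 overnight at 4 °C, FITC anti-rabbit IgG 1 h, nuclei counterstained with propidium iodide 0.5 μg/mL; p65/nuclear colocalization viewed by fluorescence microscopy; three independent experiments.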

A2780 = assay: Cytotoxicity against human A2780 cells; type: cell-based

Row | inhibition [5] | SMILES | IC50 (THP-1 [1]) [µM] | inhibition (THP-1 [2]) | inhibition (THP-1 [3]) | Ratio (THP-1 [4]) | IC50 (A2780) [µM]
1 | – | CC(C)=CCc1c(O)ccc(C(=O)[C@@H]2[C@@H](c3ccc(O)cc3O)CC(C)=C[C@H]2c2c(O)cc3c(c2O)C(=O)[C@@H]2Oc4cc(O)ccc4[C@]2(CC=C(C)C)O3)c1O | 4 | – | – | – | –
2 | – | CC(C)=CCc1c(-c2ccc(O)cc2O)oc2c(CC=C(C)C)c(O)cc(O)c2c1=O [KUWANON C] | 1.7 | Active | Active | – | –
3 | Active | CC(C)(O)CCc1c(-c2ccc(O)cc2O)oc2c3c(cc(O)c2c1=O)OC(C)(C)C=C3 [MORUSINOL] | 4.3 | Active | Active | 2 | –
4 | Active | CC1(C)C=Cc2c(O)ccc([C@@H]3CC(=O)c4c(O)cc(O)cc4O3)c2O1 | > 10 | Active | Active | – | –
5 | – | CC(C)=CCc1c(O)ccc([C@@]23Oc4cc(O)ccc4[C@@H]4CC(C)=C[C@@H](c5c(O)cc(-c6cc7ccc(O)cc7o6)cc5O2)[C@H]43)c1O | – | – | – | – | 1.2
6 | Active | C[C@@]12C=C(c3c(O)cc(-c4cc5ccc(O)cc5o4)cc3O)C[C@@H](C1)c1ccc(O)cc1O2 [MULBERROFURAN H] | 3.2 | – | inactive | – | –
7 | – | COc1c(O)cc2oc(-c3cc(O)cc(O)c3)cc2c1C/C=C(\C)CCC=C(C)C [MULBERROFURAN Y] | 4.8 | – | Active | – | –
8 | – | CC(C)=CCc1c(O)cc(-c2cc3ccc(O)cc3o2)cc1O [MORACIN C] | 3.2 | – | inactive | – | –
9 | – | CC(C)=CCC/C(C)=C/Cc1cc(C2CC(=O)c3c(O)cc(O)cc3O2)c(O)cc1O (centres undefined) [KUWANON E] | 4 | Active | Active | – | –
10 | Active | CC(C)=CCc1c(-c2ccc(O)cc2O)oc2cc3c(c(O)c2c1=O)C=CC(C)(C)O3 [CUDRAFLAVONE B] | > 10 | Active | inactive | – | –
11 | – | CC1=C[C@@H]2c3c(O)cc(C=O)cc3OC3(c4ccc(O)c5c4OC(C)(C)C=C5)Oc4cc(O)ccc4[C@@H](C1)[C@H]23 (some centres undefined) | 4.7 | – | – | – | –
